In ChEMBL document CHEMBL3792306, “Antichagasic and trichomonacidal activity of 1-substituted 2-benzyl-5-nitroindazolin-3-ones and 3-alkoxy-2-benzyl-5-nitro-2H-indazoles” (Eur J Med Chem, 2016):
pIC50: −log10 of the molar value.

Key:
[1] = Selectivity index, ratio of CC50 for african green monkey Vero cells to IC50 for metronidazole-resistant Trichomonas vaginalis IR78 trophozoites; assay type: functional
How it was run: (§1)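 Selectivity index = Vero CC50 (24 h resazurin, probit) divided by trophozoite IC50 (24 h resazurin, probit) for the named T. vaginalis isolate.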

[2] = test system: Trichomonas vaginalis; test: Trichomonacidal activity against metronidazole-resistant Trichomonas vaginalis IR78 trophozoites after 24 hrs by resazurin dye based fluorescence assay; assay type: functional, organism-based; settings: IR78, 24 h
How it was run: (§2)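 Trophozoites in TYM with 10% FBS, 37 °C, 5% CO₂, seeded at 10⁵/mL in glass tubes. After 5 h, compounds added at 9.37–300 µM final (DMSO <0.2%). Viability read by resazurin fluorimetry after 24 h at 37 °C. Metronidazole 25 µM as reference. At least two runs in triplicate; IC50 with 95% limits by probit.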

[3] = Selectivity index, ratio of CC50 for african green monkey Vero cells to IC50 for metronidazole-sensitive Trichomonas vaginalis JH31A#4 trophozoites; assay type: functional; how it was run: as §1
[4] = test system: Trichomonas vaginalis; test: Trichomonacidal activity against metronidazole-sensitive Trichomonas vaginalis JH31A#4 trophozoites after 24 hrs by resazurin dye based fluorescence assay; assay type: functional, organism-based; settings: JH31A#4, 24 h; how it was run: as §2
[5] = Cytotoxicity against mouse L929 cells after 48 hrs by resazurin assay; assay type: cell-based; settings: read-out: LC50
How it was run: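 L929 fibroblasts, 15×10^3 cells/well in MEM, attached 3 h. Exposed to compounds for 48 h at 37 °C, 5% CO2. Resazurin (2 mM solution in PBS) added for 3 h; fluorescence read at 535/590 nm to give % cytotoxicity. Triplicate wells, three independent runs. LC50 taken from concentration vs %C curves, mean ± SD.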

[6] = test system: Trypanosoma cruzi; test: Antichagasic activity against Trypanosoma cruzi CL-B5 epimastigotes […] assessed as growth inhibition after 72 hrs by beta galactosidase reporter gene assay; assay type: functional, organism-based
How it was run: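 Then CPRG (200 µM final, pH 7.4) in Triton X-100 added for 3 h at 37 °C, A595 read. Triplicates, three independent runs; IC50 from dose–response of %growth inhibition, mean ± SD.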

[7] = Cytotoxicity against african green monkey Vero cells assessed as inhibition of cell growth after 24 hrs by resazurin dye based fluorescence assay; settings: chlorocebus sabaeus
How it was run: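 Vero CCL-81 cells (50,000/well, RPMI with 10% FBS) attached 6 h at 37 °C, then 24 h with compound. Resazurin added for 3 h, fluorescence at ex 535/em 590 nm. Triplicates in two independent assays; CC50 and 95% confidence limits by probit analysis.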

[8] = Cytotoxicity against african green monkey Vero cells assessed as inhibition of cell growth at 300 uM after 24 hrs by resazurin dye based fluorescence assay; settings: chlorocebus sabaeus, read-out: Activity
[9] = Selectivity index, ratio of LC50 for mouse L929 cells to IC50 for Trypanosoma cruzi CL-B5 lacZ epimastigotes […]; assay type: toxicity, cell-based; settings: read-out: Ratio LC50/IC50
How it was run: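 SI = LC50 (L929, 48 h resazurin) / epimastigote IC50. […] CPRG (200 µM final, 0.9% Triton X-100, pH 7.4) added for 3 h at 37 °C, A595 read. Triplicates, n = 3; IC50 from %EGI curves.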

[10] = test system: Trypanosoma cruzi; test: Antichagasic activity against Trypanosoma cruzi Tulahuen amastigotes in mouse L929 cells assessed as growth inhibition after 96 hrs by beta galactosidase reporter gene assay; assay type: functional, organism-based; settings: L929, 96 h
How it was run: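 L929 cells (4000/well, RPMIS) held 24 h at 37 °C, then exposed 2 h to Tulahuen C4 lacZ trypomastigotes (1:10). Infection established 48 h, then compounds for 96 h at 37 °C, 5% CO₂. 500 µM CPRG in 0.5% Nonidet P40 for 18 h, A570. Triplicates; IC50 from %inhibition curves, mean ± SD.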

[11] = Cytotoxicity against mouse Cardiomyocytes after 48 hrs by Prestoblue assay; set-up: species or system Cardiomyocyte; settings: read-out: LC50
How it was run: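 Primary embryonic cardiac cells from Swiss mice, grown in DMEM with CaCl2, L-glutamine, 5% FBS and chick embryo extract. Seeded at 6×10^4 cells/well on gelatin, pre-incubated 24 h, then exposed to compounds for 48 h at 37 °C, 5% CO2. Morphology and contractility checked by light microscopy. PrestoBlue added for 5 h, absorbance read at 570/600 nm. Triplicates, n = 3; LC50 from dose–response, mean ± SD.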

[12] = test system: Trypanosoma cruzi; test: Antichagasic activity against Trypanosoma cruzi Y strain amastigotes in mouse cardiomyocytes assessed as growth inhibition after 48 hrs by giemsa staining based assay; assay type: functional, organism-based
How it was run: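 Primary embryonic Swiss mouse cardiac cells (100,000/well on gelatin-coated coverslips) infected 24 h with Y strain bloodstream trypomastigotes (1:10), washed, then 48 h with compound in DMEM. Bouin-fixed, Giemsa-stained. Infected cells and parasites per infected cell scored in 400 cells in duplicate; endocytic index = product. IC50 from %EI curves, mean ± SD.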

[13] = test system: Trypanosoma cruzi; test: Antichagasic activity against Trypanosoma cruzi CL-B5 intracellular amastigotes in mouse L929 cells assessed as growth inhibition after 7 days by beta galactosidase reporter gene assay; assay type: functional, organism-based; settings: CL-B5, L929, 168 h
How it was run: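 L929 fibroblasts (10,000/well, MEM) infected overnight at 33 °C, 5% CO₂ with CL-B5 lacZ tissue-culture trypomastigotes (1:6 cell:parasite). Washed, then 7 days with compound in fresh MEM. CPRG (400 µM final, pH 7.4) in 3% Triton X-100 for 3 h at 37 °C, A595. Triplicates; IC50 from %amastigote growth inhibition curves, mean ± SD.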

[14] = Selectivity index, ratio of LC50 for mouse L929 cells to IC50 for Trypanosoma cruzi CL-B5 lacZ amastigotes in mouse L929 cells; assay type: toxicity, cell-based; settings: read-out: Ratio LC50/IC50
How it was run: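 SI = LC50 (L929, 48 h resazurin) / amastigote IC50. Amastigotes: L929 cells (10,000/well, MEM) infected overnight at 33 °C with CL-B5 lacZ tissue-culture trypomastigotes (1:6 cell:parasite), washed, then exposed to compounds for 7 days. CPRG (400 µM final, 3% Triton X-100, pH 7.4) added for 3 h at 37 °C, A595 read. Triplicates; IC50 from %AGI curves. Assayed only when epimastigote SI warranted.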

[15] = test system: Trypanosoma cruzi; test: Antichagasic activity against Trypanosoma cruzi Y strain epimastigotes […] assessed as growth inhibition after 48 hrs by resazurin assay; assay type: functional, organism-based
How it was run: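 Y strain epimastigotes (3 × 10⁶/mL, log phase, pre-grown overnight at 28 °C) exposed 48 h at 28 °C, cell-free. Resazurin added for 5 more h, fluorescence read at ex 535/em 590 nm. Triplicates, three independent runs; IC50 from %growth inhibition curves, mean ± SD.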

| SMILES | Ratio CC50/IC50 [1] | pIC50 [2] | Ratio CC50/IC50 [3] | pIC50 [4] | CC50 at 48 h [5] | pIC50 [6] | CC50 at 24 h [7] | inhibition at 24 h, 300 µM [8] | selectivity ratio [9] | pIC50 [10] | CC50 at 48 h [11] | pIC50 [12] | pIC50 [13] | selectivity ratio [14] | pIC50 [15] |
| --- | --- | --- | --- | --- | --- | --- | --- | --- | --- | --- | --- | --- | --- | --- | --- |
| O=[N+]([O-])c1ccc2nn(Cc3ccccc3)c(OCCCO)c2c1 | >32.9 | 5.04 | >41.4 | 5.14 | > 256 µM | 4.19 | > 300 µM | 14.5% | > 3.94 | – | – | – | – | – | – |
| O=C(Cn1ccnc1[N+](=O)[O-])NCc1ccccc1 [BENZNIDAZOLE] | – | – | – | – | > 256 µM | 4.64 | – | – | > 11.3 | 5.78 | > 100 µM | 5.75 | 6.17 | > 376 | – |
| O=c1c2cc([N+](=O)[O-])ccc2n(CCO)n1Cc1ccccc1 | – | – | >16.7 | 4.75 | > 256 µM | 5.80 | > 300 µM | < 20% | > 162 | 6.09 | > 100 µM | 6.22 | 6.66 | > 1160 | 5.50 |
| O=[N+]([O-])c1ccc2nn(Cc3ccccc3)c(OCCCBr)c2c1 | 13.8 | 4.41 | 29 | 4.73 | 59 µM | 4.41 | 539 µM | < 20% | 1.51 | – | – | – | – | – | – |
